Series [1] concerns the target T1, Ribosyldihydronicotinamide dehydrogenase [quinone] (Homo sapiens, UniProt P16083).
T1 sequence (P16083 whole entry): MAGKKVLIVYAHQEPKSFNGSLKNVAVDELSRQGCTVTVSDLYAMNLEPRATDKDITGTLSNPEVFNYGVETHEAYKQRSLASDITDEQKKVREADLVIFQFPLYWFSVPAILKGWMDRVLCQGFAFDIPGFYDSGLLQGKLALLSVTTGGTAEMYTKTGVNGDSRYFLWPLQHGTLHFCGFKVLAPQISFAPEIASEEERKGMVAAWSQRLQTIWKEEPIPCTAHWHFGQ
Kind of series: (§1) Inhibition of human quinone reductase 2 using NMeH as substrate by MTT assay. The essentials: (§2)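 Human QR2 (12 nM) with 25 μM NMeH and 200 μM MTT in 100 mM NaCl, 50 mM Tris pH 7.5, 0.1% Triton X-100, 23 °C; reactions started by enzyme. Formazan formation read at 612 nm; initial rates from ε 11,300 M-1cm-1. Inhibitor at varying concentrations, triplicate; IC50 from % inhibition versus zero-inhibitor control.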
(In general: Formazan colour is commonly taken as a measure of viable cells.)

Series [2] addresses T2, Ribosyldihydronicotinamide dehydrogenase [quinone] (Homo sapiens) (UniProt P16083).
T2 sequence (whole entry): T1 sequence (P16083 whole entry)
The series is described as follows: Inhibition of human quinone reductase 2 using NMeH as substrate by MTT assay relative to control.

In series [3] the test system is MCF7. Kind of series: Cytotoxicity against human MCF7 cells assessed as cell growth at 10 uM. Format: cell-based. The following applies: mcf7, 10 µM. The essentials: (§3)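 Cells exposed to compound at a single concentration; read-out is growth percent relative to untreated control cultures.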
Series [4] deals with DU-145. The series is described as follows: Cytotoxicity against human DU145 cells assessed as cell growth at 10 uM. The format is cell-based. The settings on record: du-145, 10 µM. The essentials:
as §3

Series [5] relates to HCT-116. The series is described as follows: Cytotoxicity against human HCT116 cells assessed as cell growth at 10 uM. The format is cell-based. The settings on record: hct-116, 10 µM. The essentials:
as §3

The subject of series [6] is SF-539. Kind of series: Cytotoxicity against human SF539 cells assessed as cell growth at 10 uM. Format: cell-based. The settings on record: sf-539, 10 µM. The method in brief: as §3
Series [7] has as its system UACC-62. Kind of series: Cytotoxicity against human UACC62 cells assessed as cell growth at 10 uM. The following applies: uacc-62, 10 µM. Format: cell-based. The method in brief: as §3
Series [8] relates to HOP-62. The series is described as follows: Cytotoxicity against human HOP62 cells assessed as cell growth at 10 uM. Format: cell-based. The settings on record: hop-62, 10 µM. The method in brief:
as §3

For series [9], the system named is OVCAR-3. Kind of series: Cytotoxicity against human OVCAR3 cells assessed as cell growth at 10 uM. The following applies: ovcar-3, 10 µM. Format: cell-based. The method in brief:
as §3

Series [10] has as its system SN12C. The series is described as follows: Cytotoxicity against human SN12C cells assessed as cell growth at 10 uM. The format is cell-based. The essentials: as §3
Series [11] concerns the target T2, Ribosyldihydronicotinamide dehydrogenase [quinone] (Homo sapiens). Described as §1. The essentials: as §2
Series [12] shares this target. The series is described as follows: Ratio of IC50 for ammosamide B to compound IC50 for human quinone reductase 2 using NMeH as substrate by MTT assay.

Calls of active or inactive are those of the source. The calls are words filed in the database; no cut-off is given here.

On to `COC(=O)c1cc(C(N)=O)nc2cc(N(C)C)cc(Cl)c12`, for which it took 1.6 µM to reach half-maximal inhibition in series [1] (IC50). Also, in series [2], the Imax is 80.5%.

`CN1C(=O)c2cc(C(=O)NCc3ccccc3)nc3c(Cl)cc(Cl)c1c23` came in with an IC50 in series [1] of 7.8 µM. For the same compound, the Activity was determined as 95.79% in series [3]; 104.81% in [4]; 103.06% in series [5]; 97.49% in series [6]; 101.93% in series [7]; 113.2% in series [8]. In addition, the Activity is 103.52% in [9] and 107.48% in series [10]. The compound further gave an Imax in series [2] of 44.8%.

Regarding `CN1C(=O)c2cc(C(N)=O)nc3c(Cl)cc(Cl)c1c23`, in series [1], half-maximal inhibition (IC50) required 5.8 µM. For the same compound, the Activity is 96.11% in series [3]; 97.82% in series [4]; 107% in series [5]; 104.34% in [6]; 90.84% in series [7]; 105.32% in series [8]. Moreover, the Activity was found to be 108.21% in series [9] and 101.49% in [10]. In addition, the Imax in series [2] worked out at 46.3%.

Consider `COC(=O)c1cc(C(=O)OC)c2c(N)c(Cl)cc(Cl)c2n1`, for which the IC50 in series [1] is 22.1 µM. This compound also came in with an Imax in [2] of 36.6%.

For the compound `NC(=O)c1cc(C(N)=O)c2cc(I)c(N)cc2n1`, the IC50 in [1] was 1.5 µM. In series [2], this compound yielded an Imax of 64%.

As for `COC(=O)c1cc(C(=O)OC)c2c(Cl)cc(N(C)C)cc2n1`, in [1], half-maximal inhibition (IC50) required 4 µM. The Activity was 78.61% in series [3]; 138.91% in [4]; 104.18% in series [5]; 100.61% in series [6]; 109.82% in [7]; 114.23% in [8]. In addition, the Activity in [9] is 115.27%; in [10], 113.39%. Also, the Imax in series [2] came to 92.2%.

Regarding `COC(=O)c1cc(C(=O)OC)c2c(Cl)cc(N)cc2n1`, in [1], the IC50 is 3.3 µM. The Activity is recorded as 105.75% in series [3]; 108.11% in series [4]; 108.2% in series [5]; 117.31% in series [6]; 101.7% in [7]; 108.99% in series [8]. Moreover, the figures for the Activity in [9] and in [10] were 106.32% and 102.78%, respectively. The Imax in [2] worked out at 87.9%.

Take `COC(=O)c1cc(C(N)=O)nc2cc(N)c(N)c(Cl)c12`: half-maximal inhibition in series [1] (IC50) was put at 0.15 µM. For the same compound, in series [2], the Imax was found to be 89.7%.

In turn, `COC(=O)c1cc(C(N)=O)nc2cc(NC(C)=O)cc(Cl)c12` had an IC50 in [1] of 9 µM. Further, the Activity is reported as 89.58% in series [3]; 124.6% in series [4]; 104.18% in series [5]; 107.48% in [6]; 108.54% in series [7]; 103.41% in series [8]. Also, the Activity is on record as 120.2% in [9] and 109% in series [10]. In addition, in series [2], the Imax stood at 96%.

In series [1], `CN(C)C(=O)c1cc2c3c(c(Cl)cc(Cl)c3n1)N(C)C2=O` came in with an IC50 of 25.2 µM. For the same compound, the Activity in series [3] is 122.71%; in series [4], 127.34%; in series [5] it was 102.47%; in series [6] it was 101.43%; in series [7], 110.63%; in series [8], 118.26%. In addition, the Activity in series [9] is reported as 126.09%; in series [10], 106.07%. The compound also came in with an Imax in series [2] of 31.5%.

As to `COC(=O)c1cc(C(=O)OC)c2c(Cl)cc(NC(C)=O)cc2n1`, the IC50 in series [1] is above 100 µM. The Activity in series [3] is listed as 100.11%; in series [4] it was 112.18%; in series [5] it was 103.44%; in series [6] it was 109.23%; in series [7], 112.51%; in series [8] it was 112.21%. Further, the Activity came out at 124.69% in series [9] and 109.64% in [10].

For the compound `COC(=O)c1cc(C(N)=O)nc2cc(N)cc(Cl)c12`, the IC50 in series [1] stood at 1.1 µM. For the same compound, the Activity in series [3] was 97.23%; in series [4], 105.75%; in series [5], 98.84%; in [6], 104.82%; in [7], 102.96%; in series [8] it was 109.87%. The Activity amounted to 110.07% in [9] and 102.63% in series [10]. The Imax in series [2] worked out at 75.5%.

The compound `COC(=O)c1cc(C(N)=O)nc2cc(N)c(I)cc12` yielded an IC50 in series [1] of 1.5 µM. Further, the Imax in [2] is 83.9%.

In turn, `COC(=O)c1cc(C(=O)OC)c2c(Cl)c(N)c(N)cc2n1` had an IC50 in series [1] of 0.24 µM. The Imax in series [2] is 85.7%.

For `COC(=O)c1cc2c3c(n1)C(=O)C(=O)C(Cl)=C3N(C)C2=O`, the Activity is given as 94.99% in [3]; 112.19% in [4]; 104.56% in series [5]; 106.99% in [6]; 96.96% in series [7]; 110.6% in series [8]. Also, the Activity is given as 123.43% in series [9] and 102.66% in series [10].

As to `COC(=O)C1CC2(O)C(=O)Nc3c(Cl)cc(Cl)c(c32)N1` (centres undefined), in series [11], the inhibition entry was “inactive”.

In turn, `CN1C(=O)c2cc(C(N)=O)nc3c(N)c(Cl)c(N)c1c23` [AMMOSAMIDE B] returned an IC50 in series [1] of 0.061 µM. Besides, the Activity is 98.04% in series [3]; 114.59% in series [4]; 101.05% in series [5]; 88.22% in series [6]; 100.09% in series [7]; 96.95% in series [8]. In addition, the Activity was 115.24% in [9] and 98.89% in series [10]. For the same compound, in [2], the Imax came out at 90.3%.

Take `CNc1c(Cl)c(N)c2c3c(cc(C(N)=O)nc13)C(=O)N2C`: half-maximal inhibition in series [1] (IC50) required 0.0041 µM. This compound also came in with an Imax in series [2] of 102%. For the same compound, the Ratio IC50 in series [12] was above 10.

For the compound `COC(=O)c1cc(C(=O)OC)c2c(Cl)cc(N)c(Cl)c2n1`, inhibition in series [1] was half-maximal at 5.6 µM (IC50). Moreover, the Activity in series [3] came out at 100.27%; in [4], 108.85%; in series [5], 100.36%; in series [6] it was 99.06%; in series [7], 97.93%; in series [8], 104.53%. Moreover, the values for the Activity in [9] and in [10] were 109.55% and 99.49%, respectively. In addition, the Imax in series [2] amounted to 91.1%.

Turning to `COC(=O)C1CC(O)(C(=O)OC)c2c(N)c(Cl)cc(Cl)c2N1` (centres undefined), the inhibition entry in [11] was “inactive”.

The IC50 is the concentration at which inhibition is half-maximal.

(Values after ChEMBL document CHEMBL1944539, “Design, synthesis, and biological evaluation of potent quinoline and pyrroloquinoline ammosamide analogues as inhibitors of quinone reductase 2” (J Med Chem, 2012).)
